We go through five molecules from ChEMBL document CHEMBL2331333, “Synthesis, biological evaluation of new oxazolidino-sulfonamides as potential antimicrobial agents” (2013).

Values after ≈ are worked out from the molar mass of the structure shown. Active and inactive are the calls of the source. The rule behind the calls is not given here.

The first assay relates to Pseudomonas aeruginosa. As to the kind of experiment: Antibacterial activity against Pseudomonas aeruginosa MTCC 2453 after 24 hrs by agar dilution method. In kind it is functional. The note with it: MTCC 2453, 24 h.
On to `O=C1O[C@@H](CNS(=O)(=O)c2ccc(F)c(F)c2F)CN1c1ccc(N2CCOCC2)c(F)c1`, for which the minimal inhibitory concentration (MIC) came out at 8 µg/mL (≈ 16.3 µM).

In the case of `O=C1O[C@@H](CNS(=O)(=O)c2ccc(C(F)(F)F)cc2)CN1c1ccc(N2CCSCC2)c(F)c1`, the MIC turned out to be 8 µg/mL (≈ 15.4 µM).

`O=C1O[C@@H](CNS(=O)(=O)c2ccc(F)c(F)c2)CN1c1ccc(N2CCOCC2)c(F)c1` returned an MIC of 10 µg/mL (≈ 21.2 µM).

The molecule `O=C1O[C@@H](CNS(=O)(=O)c2cccs2)CN1c1ccc(N2CCSCC2)c(F)c1` displayed a minimum inhibitory concentration (MIC) of 4 µg/mL (≈ 8.74 µM).

Turning to `O=C1O[C@@H](CNS(=O)(=O)c2cccc3cccnc23)CN1c1ccc(N2CCSCC2)c(F)c1`, the MIC came out at 8 µg/mL (≈ 15.9 µM).

The next assay concerns Mycobacterium tuberculosis. As to the kind of experiment: Antibacterial activity against Mycobacterium tuberculosis H37Rv at 32 ug/ml […] by agar dilution method. In kind it is functional, organism-based.
Conditions: not given
As to `O=C1O[C@@H](CNS(=O)(=O)c2ccc(F)c(F)c2F)CN1c1ccc(N2CCOCC2)c(F)c1`, the outcome was inactive.

Consider `O=C1O[C@@H](CNS(=O)(=O)c2ccc(C(F)(F)F)cc2)CN1c1ccc(N2CCSCC2)c(F)c1`, for which the result was inactive.

For `O=C1O[C@@H](CNS(=O)(=O)c2ccc(F)c(F)c2)CN1c1ccc(N2CCOCC2)c(F)c1`, the result was inactive.

With `O=C1O[C@@H](CNS(=O)(=O)c2cccs2)CN1c1ccc(N2CCSCC2)c(F)c1`, the outcome was inactive.

For `O=C1O[C@@H](CNS(=O)(=O)c2cccc3cccnc23)CN1c1ccc(N2CCSCC2)c(F)c1`, the outcome was inactive.

Another assay deals with Micrococcus luteus. Description: Antibacterial activity against Micrococcus luteus MTCC 2470 after 24 hrs by agar dilution method. The format is functional. The note with it: MTCC 2470, 24 h.
For `O=C1O[C@@H](CNS(=O)(=O)c2cccs2)CN1c1ccc(N2CCSCC2)c(F)c1`, the MIC amounted to 6 µg/mL (≈ 13.1 µM).

For a further assay, the system named is Staphylococcus. Description: Antibacterial activity against Staphylococcus MLS-16 MTCC 2940 after 24 hrs by agar dilution method. In kind it is functional. The note with it: MLS-16 MTCC 2940, 24 h.
As for `O=C1O[C@@H](CNS(=O)(=O)c2ccc(F)c(F)c2F)CN1c1ccc(N2CCOCC2)c(F)c1`, the MIC amounted to 6 µg/mL (≈ 12.3 µM).

Molecule `O=C1O[C@@H](CNS(=O)(=O)c2ccc(C(F)(F)F)cc2)CN1c1ccc(N2CCSCC2)c(F)c1` came in with an MIC of 8 µg/mL (≈ 15.4 µM). This MIC and that of the molecule before are within 1.5-fold of each other.

The molecule `O=C1O[C@@H](CNS(=O)(=O)c2ccc(F)c(F)c2)CN1c1ccc(N2CCOCC2)c(F)c1` came in with an MIC of 10 µg/mL (≈ 21.2 µM).

With `O=C1O[C@@H](CNS(=O)(=O)c2cccs2)CN1c1ccc(N2CCSCC2)c(F)c1`, the MIC came out at 4 µg/mL (≈ 8.74 µM).

The molecule `O=C1O[C@@H](CNS(=O)(=O)c2cccc3cccnc23)CN1c1ccc(N2CCSCC2)c(F)c1` came in with an MIC of 6 µg/mL (≈ 11.9 µM).

Another assay has as its system Bacillus subtilis. Description: Antibacterial activity against Bacillus subtilis MTCC 121 after 24 hrs by agar dilution method. In kind it is functional. The note with it: MTCC 121, 24 h.
`O=C1O[C@@H](CNS(=O)(=O)c2ccc(F)c(F)c2F)CN1c1ccc(N2CCOCC2)c(F)c1` registered an MIC of 6 µg/mL (≈ 12.3 µM).

With `O=C1O[C@@H](CNS(=O)(=O)c2ccc(C(F)(F)F)cc2)CN1c1ccc(N2CCSCC2)c(F)c1`, the MIC amounted to 10 µg/mL (≈ 19.2 µM).

Take `O=C1O[C@@H](CNS(=O)(=O)c2ccc(F)c(F)c2)CN1c1ccc(N2CCOCC2)c(F)c1`: the MIC amounted to 10 µg/mL (≈ 21.2 µM).

For the molecule `O=C1O[C@@H](CNS(=O)(=O)c2cccs2)CN1c1ccc(N2CCSCC2)c(F)c1`, the minimal inhibitory concentration (MIC) turned out to be 2 µg/mL (≈ 4.37 µM). This MIC is about 5-fold lower than that of the molecule before.

In turn, `O=C1O[C@@H](CNS(=O)(=O)c2cccc3cccnc23)CN1c1ccc(N2CCSCC2)c(F)c1` registered an MIC of 8 µg/mL (≈ 15.9 µM).

Another assay concerns Staphylococcus aureus. As to the kind of experiment: Antibacterial activity against Staphylococcus aureus MTCC 96 after 24 hrs by agar dilution method. In kind it is functional. The note with it: MTCC 96, 24 h.
Consider `O=C1O[C@@H](CNS(=O)(=O)c2ccc(F)c(F)c2F)CN1c1ccc(N2CCOCC2)c(F)c1`, for which inhibition of growth (MIC) required 6 µg/mL (≈ 12.3 µM).

The molecule `O=C1O[C@@H](CNS(=O)(=O)c2ccc(C(F)(F)F)cc2)CN1c1ccc(N2CCSCC2)c(F)c1` displayed an MIC of 8 µg/mL (≈ 15.4 µM).

`O=C1O[C@@H](CNS(=O)(=O)c2cccs2)CN1c1ccc(N2CCSCC2)c(F)c1` returned an MIC of 4 µg/mL (≈ 8.74 µM). Against the preceding molecule, the MIC is about 2-fold lower.

The molecule `O=C1O[C@@H](CNS(=O)(=O)c2cccc3cccnc23)CN1c1ccc(N2CCSCC2)c(F)c1` showed an MIC of 6 µg/mL (≈ 11.9 µM). This MIC is about 1.5-fold higher than that of the molecule before.

The next assay relates to Raoultella planticola. As to the kind of experiment: Antibacterial activity against Klebsiella planticola MTCC 530 at 80 ug/ml after 24 hrs by agar dilution method. In kind it is functional, organism-based.
Conditions: not given
`O=C1O[C@@H](CNS(=O)(=O)c2ccc(F)c(F)c2F)CN1c1ccc(N2CCOCC2)c(F)c1`: the result was inactive.

On to `O=C1O[C@@H](CNS(=O)(=O)c2ccc(C(F)(F)F)cc2)CN1c1ccc(N2CCSCC2)c(F)c1`, for which the outcome was inactive.

For `O=C1O[C@@H](CNS(=O)(=O)c2cccs2)CN1c1ccc(N2CCSCC2)c(F)c1`, the result was inactive.

As to `O=C1O[C@@H](CNS(=O)(=O)c2cccc3cccnc23)CN1c1ccc(N2CCSCC2)c(F)c1`, the outcome was inactive.

Another assay deals with Candida albicans. As to the kind of experiment: Antifungal activity against Candida albicans MTCC 3017 after 48 hrs by agar dilution method. The format is functional. The note with it: MTCC 3017, 48 h. The essentials:
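Same disk/dilution format as the antibacterial assay, on potato dextrose agar (39 g/L). Compounds were from DMSO stock, loaded at 1 to 80 per disk, in triplicate. Plates were incubated at 28 ± 2 °C for 48 h. MIC was the lowest amount that arrested growth. Equivalent DMSO served as solvent control.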
`O=C1O[C@@H](CNS(=O)(=O)c2ccc(F)c(F)c2F)CN1c1ccc(N2CCOCC2)c(F)c1` yielded a minimal inhibitory concentration (MIC) of 6 µg/mL (≈ 12.3 µM).

As to `O=C1O[C@@H](CNS(=O)(=O)c2ccc(C(F)(F)F)cc2)CN1c1ccc(N2CCSCC2)c(F)c1`, the MIC was found to be 8 µg/mL (≈ 15.4 µM).

For the molecule `O=C1O[C@@H](CNS(=O)(=O)c2ccc(F)c(F)c2)CN1c1ccc(N2CCOCC2)c(F)c1`, the MIC came to 10 µg/mL (≈ 21.2 µM).

`O=C1O[C@@H](CNS(=O)(=O)c2cccs2)CN1c1ccc(N2CCSCC2)c(F)c1` came in with an MIC of 4 µg/mL (≈ 8.74 µM).

Take `O=C1O[C@@H](CNS(=O)(=O)c2cccc3cccnc23)CN1c1ccc(N2CCSCC2)c(F)c1`: 8 µg/mL (≈ 15.9 µM) was the least that counted as inhibitory (MIC).

Another assay relates to Escherichia coli. Description: Antibacterial activity against Escherichia coli MTCC 739 at 80 ug/ml after 24 hrs by agar dilution method. The format is functional, organism-based.
Conditions: not given
Take `O=C1O[C@@H](CNS(=O)(=O)c2ccc(F)c(F)c2F)CN1c1ccc(N2CCOCC2)c(F)c1`: the result was inactive.

With `O=C1O[C@@H](CNS(=O)(=O)c2ccc(C(F)(F)F)cc2)CN1c1ccc(N2CCSCC2)c(F)c1`, the outcome was inactive.

With `O=C1O[C@@H](CNS(=O)(=O)c2cccs2)CN1c1ccc(N2CCSCC2)c(F)c1`, the outcome was inactive.

`O=C1O[C@@H](CNS(=O)(=O)c2cccc3cccnc23)CN1c1ccc(N2CCSCC2)c(F)c1`: the outcome was inactive.

A further assay concerns Micrococcus luteus. As to the kind of experiment: Antibacterial activity against Micrococcus luteus MTCC 2470 at 80 ug/ml after 24 hrs by agar dilution method. In kind it is functional, organism-based.
Conditions: not given
For the molecule `O=C1O[C@@H](CNS(=O)(=O)c2ccc(F)c(F)c2F)CN1c1ccc(N2CCOCC2)c(F)c1`, the result was inactive.

Turning to `O=C1O[C@@H](CNS(=O)(=O)c2ccc(C(F)(F)F)cc2)CN1c1ccc(N2CCSCC2)c(F)c1`, the outcome was inactive.

As for `O=C1O[C@@H](CNS(=O)(=O)c2ccc(F)c(F)c2)CN1c1ccc(N2CCOCC2)c(F)c1`, the outcome was inactive.

Take `O=C1O[C@@H](CNS(=O)(=O)c2cccc3cccnc23)CN1c1ccc(N2CCSCC2)c(F)c1`: the outcome was inactive.
